Converted amounts (≈) assume the structure as drawn. The source made the active and inactive calls. The calls are words filed in the database; no cut-off is given here.
Legend:
[1] = Toxicity in complete freund's adjuvant-induced DBA/1 mouse arthritis model assessed as change in body weight at 10 mg/kg, po qd administered starting from 29 day post-CFA challenge and measured on day 29, 33, 36, 40 and 43; type: organism-based; details: in vivo, 696 h
Summary of the method: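 CIA in male DBA/1 mice: intradermal bovine type II collagen in CFA on day 0, collagen II in IFA boost on day 20. Randomized on day 29 and given oral doses once daily (n=6 per group) alongside vehicle and naive groups. Body weights recorded over the study days.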

[2] = Volume of distribution in Sprague-Dawley rat at 2 mg/kg, iv or 5 mg/kg, po by LC-MS/MS analysis; type: ADME, organism-based; details: in vivo
Summary of the method: (§1)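 Male Sprague-Dawley rats (187-205 g, n=6 per route). IV group: 2 mg/kg by tail vein in 10% DMSO/90% PEG400, fed animals. Oral group: 5 mg/kg as a 0.5% methylcellulose suspension, fasted animals. Jugular cannula blood taken pre-dose and from 0.033 h (iv only) to 24 h. Plasma stored at -20 °C and analysed by LC-MS/MS.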

[3] = target: Tyrosine-protein kinase Fyn (Homo sapiens, UniProt P06241); test: Inhibition of human full-length recombinant FYN using KVEKIGEGTYGVVYK as substrate measured after 40 mins in presence of [gamma-33P]-ATP by scintillation counting analysis
Summary of the method: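 Started with Mg/ATP; 40 min at room temperature. Stopped with 0.5% phosphoric acid, spotted onto P30 filtermat, washed, scintillation counted. Mean of ≥3 assays in triplicate.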

[4] = target: T1, Tyrosine-protein kinase BTK (Homo sapiens, UniProt Q06187); test: Reversible inhibition of sodium orthovanadate-stimulated BTK autophosphorylation at Tyr223 residues in human Ramos cells preincubated for 2 hrs followed by sodium orthovanadate addition and measured after 15 mins by Western blot analysis; type: cell-based
[5] = Kinetic aqueous solubility of the compound in pH 7.4 phosphate buffered saline incubated for 24 hrs under shaking condition by HPLC analysis; type: physicochemical; details: read-out: Kinetic_solubility
Summary of the method: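 Dry powder shaken 24 h at 25 °C in 0.1 M phosphate buffer, pH 7.4, then filtered through a 0.45 µm membrane. Concentration determined by HPLC against a standard of the compound in DMSO. Mean of three separate assays in triplicate.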

[6] = Half life in Sprague-Dawley rat at 2 mg/kg, iv by LC-MS/MS analysis; type: ADME, organism-based; details: in vivo; summary of the method: as §1
[7] = Stability in monkey plasma assessed as parent compound remaining at 1 uM measured after 2 hrs by LC-MS/MS analysis; type: ADME, cell-free, Macaca mulatta; details: rhesus monkey, read-out: Stability
Summary of the method: (§2)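 Compound at 1 µM initial concentration incubated 2 h at 37 °C in plasma. Quenched with 10 volumes of methanol containing internal standard, then centrifuged. Supernatant diluted with an equal volume of water and analysed by LC-MS/MS. Read-out is % parent remaining. Mean of three separate assays run in triplicate.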

Homo sapiens = species: Homo sapiens; test: Selectivity ratio of IC50 for human full-length recombinant FYN to IC50 for inhibition of FAM-labeled peptide binding to full-length human N-terminal GST-tagged BTK (2 to 659 residues) expressed in baculovirus infected Sf21 insect cells
Summary of the method: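 Ratio of kinase IC50 to BTK IC50. BTK measured by off-chip mobility shift: compound preincubated 10 min with BTK in 50 mM HEPES pH 7.5, 0.01% Brij-35, then FAM-labelled peptide and ATP added, 28 °C. Stopped with EDTA buffer; percent conversion fitted for IC50. Each panel kinase assayed in triplicate.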

[8] = Oral bioavailability in Sprague-Dawley rat at 5 mg/kg by LC-MS/MS analysis; type: ADME, organism-based; details: in vivo; summary of the method: as §1
[9] = target: Tyrosine-protein kinase Yes (Homo sapiens, UniProt P07947); test: Inhibition of human full-length recombinant YES using poly(Glu, Tyr) 4:1 as substrate measured after 40 mins in presence of [gamma-33P]-ATP by scintillation counting analysis
Summary of the method: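 Started with Mg/ATP at room temperature; 40 min incubation. Stopped with 0.5% phosphoric acid, spotted onto Filtermat A, washed, scintillation counted. Mean of ≥3 assays in triplicate.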

[10] = Stability in Beagle dog plasma assessed as parent compound remaining at 1 uM measured after 2 hrs by LC-MS/MS analysis; type: ADME, cell-free, Canis lupus familiaris; details: read-out: Stability; summary of the method: as §2
[11] = target: T1, Tyrosine-protein kinase BTK; test: Reversible inhibition of FAM-labeled peptide binding to full-length human N-terminal GST-tagged BTK (2 to 659 residues) expressed in baculovirus infected Sf21 insect cells at preincubated for 10 mins followed by FAM-labeled peptide addition and measured by off-chip mobility shift assay
Mus musculus = test: Antiarthritic activity in complete freund's adjuvant-induced DBA/1 mouse arthritis model assessed as reduction in paw volume at 10 mg/kg, po qd administered starting from 29 day post-CFA challenge and measured on day 29, 33, 36, 40 and 43 by caliper method; type: functional, organism-based
Summary of the method: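 Male DBA/1 mice (18-20 g, 4-6 weeks) immunized intradermally at the tail base with bovine type II collagen in CFA on day 0, then challenged with collagen II in IFA on day 20. Randomized on day 29 and dosed orally once daily (n=6 per group) with vehicle as control. Paw thickness measured by caliper on days 29, 33, 36, 40 and 43. Mean ± SEM; Dunnett's test vs vehicle.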

[12] = target: T2, Tyrosine-protein kinase Tec (Homo sapiens, UniProt P42680); test: Inhibition of recombinant human N-terminal GST-fused TEC catalytic domain (359 to 631 residues) expressed in baculovirus expression system using biotin-labelled STK/TK as substrate measured after 1 hr by HTRF assay
T2 sequence (P42680 whole entry): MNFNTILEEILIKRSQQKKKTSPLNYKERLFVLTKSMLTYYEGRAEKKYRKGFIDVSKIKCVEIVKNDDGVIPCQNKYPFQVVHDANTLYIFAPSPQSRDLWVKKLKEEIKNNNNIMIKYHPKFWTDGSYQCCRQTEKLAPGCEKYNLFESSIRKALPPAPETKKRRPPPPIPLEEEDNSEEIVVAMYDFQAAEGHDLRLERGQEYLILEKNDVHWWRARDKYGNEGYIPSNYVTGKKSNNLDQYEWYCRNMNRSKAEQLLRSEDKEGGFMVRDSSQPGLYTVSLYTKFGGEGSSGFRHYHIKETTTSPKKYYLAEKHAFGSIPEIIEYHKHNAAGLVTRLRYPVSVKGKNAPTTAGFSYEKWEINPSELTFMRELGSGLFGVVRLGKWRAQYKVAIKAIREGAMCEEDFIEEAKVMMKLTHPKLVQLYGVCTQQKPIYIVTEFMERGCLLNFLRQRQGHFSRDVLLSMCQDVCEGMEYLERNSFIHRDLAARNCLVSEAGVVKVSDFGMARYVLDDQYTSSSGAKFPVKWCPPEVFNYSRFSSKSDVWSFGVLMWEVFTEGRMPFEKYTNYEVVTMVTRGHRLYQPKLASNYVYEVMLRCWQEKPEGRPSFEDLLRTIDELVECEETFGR
Summary of the method: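 HTRF KinEase format: TEC kinase and substrate mixed with serial compound concentrations at rt, then ATP added to start. Stopped after 1 h with EDTA detection solution containing europium anti-phosphotyrosine antibody and streptavidin-XL665. Read after a further 1 h at rt. Mean of ≥3 assays in triplicate.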

T1 sequence (Q06187 whole entry): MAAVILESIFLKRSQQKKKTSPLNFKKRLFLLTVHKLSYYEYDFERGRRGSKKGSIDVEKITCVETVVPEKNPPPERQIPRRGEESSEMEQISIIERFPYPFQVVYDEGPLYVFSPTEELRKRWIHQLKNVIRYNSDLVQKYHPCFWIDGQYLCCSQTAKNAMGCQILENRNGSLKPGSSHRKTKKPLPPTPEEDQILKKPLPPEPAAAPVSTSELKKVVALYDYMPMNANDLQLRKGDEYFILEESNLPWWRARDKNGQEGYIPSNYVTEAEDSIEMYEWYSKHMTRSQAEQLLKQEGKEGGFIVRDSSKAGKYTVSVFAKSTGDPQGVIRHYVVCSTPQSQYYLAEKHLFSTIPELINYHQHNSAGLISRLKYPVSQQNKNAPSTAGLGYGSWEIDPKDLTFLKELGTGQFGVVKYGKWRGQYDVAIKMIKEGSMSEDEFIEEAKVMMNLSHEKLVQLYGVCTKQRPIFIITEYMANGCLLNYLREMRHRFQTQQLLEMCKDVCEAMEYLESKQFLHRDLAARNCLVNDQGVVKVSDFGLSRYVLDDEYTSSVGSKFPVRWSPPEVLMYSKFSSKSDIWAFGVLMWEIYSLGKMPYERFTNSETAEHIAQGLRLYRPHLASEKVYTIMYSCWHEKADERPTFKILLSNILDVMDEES
Sequence of Tyrosine-protein kinase Yes (P07947 whole entry): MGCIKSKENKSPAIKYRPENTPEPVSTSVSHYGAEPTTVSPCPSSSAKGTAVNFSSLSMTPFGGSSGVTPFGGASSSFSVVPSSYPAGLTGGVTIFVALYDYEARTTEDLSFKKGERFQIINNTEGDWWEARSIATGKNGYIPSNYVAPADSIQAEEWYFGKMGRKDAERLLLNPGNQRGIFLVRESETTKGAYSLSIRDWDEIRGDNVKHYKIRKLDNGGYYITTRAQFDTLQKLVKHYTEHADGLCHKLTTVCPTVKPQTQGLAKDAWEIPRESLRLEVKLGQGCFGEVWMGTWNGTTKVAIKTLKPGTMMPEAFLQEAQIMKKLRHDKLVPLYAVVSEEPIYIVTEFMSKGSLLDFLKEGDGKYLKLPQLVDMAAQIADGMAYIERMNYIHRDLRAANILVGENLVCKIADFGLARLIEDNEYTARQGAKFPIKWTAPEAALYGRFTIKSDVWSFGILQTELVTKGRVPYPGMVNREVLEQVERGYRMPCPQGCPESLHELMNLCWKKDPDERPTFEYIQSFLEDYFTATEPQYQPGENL
Sequence of Tyrosine-protein kinase Fyn (P06241 whole entry): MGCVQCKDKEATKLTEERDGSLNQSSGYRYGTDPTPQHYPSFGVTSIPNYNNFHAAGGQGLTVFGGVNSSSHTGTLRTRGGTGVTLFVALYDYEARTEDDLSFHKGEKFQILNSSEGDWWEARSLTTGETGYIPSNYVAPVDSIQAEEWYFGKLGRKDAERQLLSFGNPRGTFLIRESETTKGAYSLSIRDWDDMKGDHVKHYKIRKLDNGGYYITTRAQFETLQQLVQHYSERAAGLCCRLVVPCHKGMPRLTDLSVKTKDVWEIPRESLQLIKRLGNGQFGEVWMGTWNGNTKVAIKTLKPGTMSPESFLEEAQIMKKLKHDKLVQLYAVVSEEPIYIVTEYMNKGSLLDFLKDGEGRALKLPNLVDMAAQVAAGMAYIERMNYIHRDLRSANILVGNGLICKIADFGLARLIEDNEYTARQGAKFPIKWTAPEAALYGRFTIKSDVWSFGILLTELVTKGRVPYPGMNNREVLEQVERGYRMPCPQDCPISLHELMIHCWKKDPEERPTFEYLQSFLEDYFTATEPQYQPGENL

## COc1cc2cn[nH]c2cc1-c1ccc(F)c2c(N)c(C(N)=O)cnc12
[1]
  Activity: Non-Toxic
[2]
  Vd: 2.1 L/kg
[3]
  IC50: 0.165 µM
[4]
  EC50: 0.0427 µM
[5]
  solubility kinetic at 24 h: 7.3 µg/mL (≈ 20.8 µM)
[6]
  half-life: 1.2 h
[7]
  remaining at 2 h, 1 µM: 88%
Homo sapiens
  Ratio IC50: 31
[8]
  bioavailability: 25%
[9]
  IC50: > 10 µM
[10]
  remaining at 2 h, 1 µM: 88%
[11]
  IC50: 0.0053 µM
Mus musculus
  Activity: Active
[12]
  IC50: 0.227 µM
